Measured values pooled from the literature.
Protocols differ between the studies behind these lines.
Target: Non-receptor tyrosine-protein kinase TNK1 (TNK1, Homo sapiens, UniProt Q13470)
One construct used (Q13470 1-666): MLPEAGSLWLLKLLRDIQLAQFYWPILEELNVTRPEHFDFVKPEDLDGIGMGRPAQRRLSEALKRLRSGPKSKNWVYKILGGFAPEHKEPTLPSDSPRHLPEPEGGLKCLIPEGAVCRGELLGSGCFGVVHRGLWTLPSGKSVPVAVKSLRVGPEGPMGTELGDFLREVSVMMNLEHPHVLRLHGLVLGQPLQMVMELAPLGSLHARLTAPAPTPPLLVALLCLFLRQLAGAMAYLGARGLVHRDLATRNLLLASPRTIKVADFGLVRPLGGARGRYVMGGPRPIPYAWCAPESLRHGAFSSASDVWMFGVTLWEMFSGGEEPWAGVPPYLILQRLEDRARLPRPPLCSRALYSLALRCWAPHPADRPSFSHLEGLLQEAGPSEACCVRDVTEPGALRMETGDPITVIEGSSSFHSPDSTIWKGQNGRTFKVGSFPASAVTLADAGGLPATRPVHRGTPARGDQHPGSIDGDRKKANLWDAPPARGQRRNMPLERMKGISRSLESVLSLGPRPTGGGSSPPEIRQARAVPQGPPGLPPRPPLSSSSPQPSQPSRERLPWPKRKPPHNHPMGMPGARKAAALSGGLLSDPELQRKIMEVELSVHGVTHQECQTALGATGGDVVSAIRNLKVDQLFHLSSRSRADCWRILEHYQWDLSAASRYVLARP

SMILES	read-out	method	tested at	remaining binding
COc1cnc(Nc2cccc(S(N)(=O)=O)c2)nc1N1CCN(c2ccccc2)C(=O)C1	binding	competition with immobilised ligand	1 µM	100%
O=C(NCC1CCOCC1)c1n[nH]cc1NC(=O)c1c(F)cccc1F	binding	competition with immobilised ligand	1 µM	98%
O=C(c1ccc(Nc2nccc(-c3cc4ccccc4s3)n2)cc1)N1CCC(N2CCCC2)CC1	binding	competition with immobilised ligand	1 µM	27%
Cn1cc(Cl)c2c(Oc3c(F)cc(Nc4cc(Cl)nc(N)n4)cc3F)ccnc21	cell-free assay	competition with immobilised ligand	0.1 µM	100%
Cc1cnc(Nc2ccc(C(=O)N3CCC(N4CCCC4)CC3)cc2)nc1-c1cc2ccccc2s1	binding	competition with immobilised ligand	1 µM	13%
CN(C)c1nccc(-c2cnn3ncccc23)n1	binding		1 µM	67%
Cc1c(C(=O)O)cc(-c2ccc(C3CCNCC3)cc2)c2ccc(-c3ccc(C(F)(F)F)cc3)cc12	binding	competition with immobilised ligand	1 µM	100%
CN(C)c1ncc(F)c(-c2cnn3ncccc23)n1	binding		1 µM	100%
c1cncc(-c2cccc(Nc3nccc(NC4CCCCC4)n3)c2)c1	binding	competition with immobilised ligand	10 µM	40%
C[C@H]1CCN(c2nccc(-c3cnn4ncccc34)n2)C1	binding		1 µM	100%
C[C@@H](c1cccc(C#N)c1)n1cc(Cl)cc(C(N)=O)c1=N	cell-free assay	competition with immobilised ligand	1 µM	94%
COc1cnc(Nc2cccc(S(N)(=O)=O)c2)nc1N1CCN(c2ccccc2)CC1	binding	competition with immobilised ligand	1 µM	98%
N[C@@H]1CCN(c2nccc(-c3cnn4ncccc34)n2)C1	binding		1 µM	100%
O=C(NCCCN1CCOCC1)c1ccc(Nc2nccc(-c3cc4ccccc4s3)n2)cc1	binding	competition with immobilised ligand	1 µM	41%
CN1CCN(c2cnc3c(C4CCN(C(=O)c5ccc(OC(F)(F)F)cc5N)CC4)ncnc3c2)CC1	cell-free assay	competition with immobilised ligand	1 µM	100%
FC(F)(F)Oc1cccc(-c2cnc3ccc(-c4ccncc4)nn23)c1	binding	competition with immobilised ligand	5 µM	88%
COc1ncc2cc3ccccc3nc2c1C#N	cell-free assay	competition with immobilised ligand	5 µM	100%
C[C@@H](c1ccc(-n2cnc3c(N)ncnc32)cc1)N1CCc2nn(C)c(Cc3ccccc3)c2C1=O	binding	competition with immobilised ligand	0.1 µM	47%
CNC(=O)c1ccc(Nc2ncc(C(F)(F)F)c(NCc3nccnc3N(C)S(C)(=O)=O)n2)cc1	cell-free assay	competition with immobilised ligand	0.1 µM	100%
c1cnn2ncc(-c3ccnc(N4CCC45COC5)n3)c2c1	binding		1 µM	100%
Cc1c[nH]c2nccc(Oc3c(F)cc(Nc4cc(Cl)nc(N)n4)cc3F)c12	cell-free assay	competition with immobilised ligand	0.1 µM	100%
Cc1cnn2ncc(-c3ccnc(N(C)C)n3)c2c1	binding		1 µM	98%
